As a reminder, the inhibition is the drop in the measured response relative to a control, in per cent. A lower inhibition goes with a response near the control. By Ki is commonly meant a measure of affinity in units of concentration, obtained from inhibition or displacement. A lower Ki goes with a stronger hold on the target. The Km is the substrate concentration at which the rate is half of its maximum. The Vmax is the top rate of the reaction or transport when substrate is in excess. Broadly, the kcat is the number of substrate molecules converted per active site and unit of time at saturation.

For series [1], the target named is T1, 1D-myo-inositol 2-acetamido-2-deoxy-alpha-D-glucopyranoside deacetylase (Mycobacterium tuberculosis) (UniProt P9WJN3).
T1 sequence (whole entry): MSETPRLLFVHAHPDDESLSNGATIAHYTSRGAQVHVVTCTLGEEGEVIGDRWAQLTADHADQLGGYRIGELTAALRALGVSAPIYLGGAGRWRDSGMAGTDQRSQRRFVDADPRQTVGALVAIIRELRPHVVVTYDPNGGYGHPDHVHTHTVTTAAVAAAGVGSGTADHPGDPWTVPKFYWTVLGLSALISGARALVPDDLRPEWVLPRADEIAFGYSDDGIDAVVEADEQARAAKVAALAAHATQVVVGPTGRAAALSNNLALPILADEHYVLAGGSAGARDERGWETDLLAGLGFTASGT
Kind of series: Inhibition of Mycobacterium tuberculosis MshB expressed in Escherichia coli BL21 at 500 uM after 10 mins by HPLC analysis. Put shortly: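 Recombinant MshB (E. coli BL21(DE3) pLysS, purified) assayed with GlcNAc-Ins and inhibitor, each at 500 μM, in 40 μl with 1.0 μmol Na-Hepes pH 7.5, 1.0 μmol NaCl, 3.26 μg MshB; 10 min at 37 °C; stopped with acetonitrile/TFA, 60 °C 10 min; GlcN-Ins measured by C-18 hplc as AccQ-Fluor derivative; percent inhibition.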

Series [2] concerns Mycolicibacterium smegmatis. The series is described as follows: Inhibition of Mycobacterium smegmatis Mca at 250 uM after 10 mins by HPLC analysis. Put shortly: (§1)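 Native Mca purified from M. smegmatis by (NH4)2SO4 cut (15–50%), DEAE, hydroxyapatite and size-exclusion HPLC. 8.0 nmol of the bimane substrate MSmB and 8.0 nmol inhibitor (250 µM each) in Na-Hepes pH 7.5 with NaCl, 40 µl final volume, run 10 min at 37 °C. Stopped with acetonitrile/TFA and 60 °C for 10 min. Product read by C-18 HPLC with fluorescence detection (ex 396/em 482 nm).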

The target in series [3] is T1, 1D-myo-inositol 2-acetamido-2-deoxy-alpha-D-glucopyranoside deacetylase (Mycobacterium tuberculosis). Kind of series: Activity at Mycobacterium tuberculosis MshB expressed in Escherichia coli BL21 at 250 uM assessed per mg of protein by HPLC analysis. Put shortly:
(§2)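 Recombinant MshB from E. coli BL21(DE3) pLysS (IPTG 0.4 mM, 18 °C) purified by DEAE, Zn-IMAC and gel filtration. Substrates (GlcNAc glycosides, 250 μM for single-point comparison) incubated with 8.15 μg MshB, 1 μmol NaCl, 1 μmol Hepes pH 7.5 in 40 μl, 10 min, 37 °C; product quantified by C-18 hplc (UV for phenyl aglycons, dansylated for cyclohexyl) against complete-cleavage calibration curves.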

The target is the same in series [4]. Kind of series: Ratio of Kcat to Km for Mycobacterium tuberculosis MshB. Summed up: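 GlcNAc-Ins varied 50–2000 μM with 3.26 μg purified recombinant MshB, 1.0 μmol Na-Hepes pH 7.5, 1.0 μmol NaCl in 40 μl, 10 min at 37 °C; GlcN-Ins quantified by hplc as AccQ-Fluor derivative.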
For series [5], the target named is T2, 1D-myo-inositol 2-acetamido-2-deoxy-alpha-D-glucopyranoside deacetylase (Mycobacterium tuberculosis, UniProt P9WJN3).
T2 sequence (P9WJN3 whole entry): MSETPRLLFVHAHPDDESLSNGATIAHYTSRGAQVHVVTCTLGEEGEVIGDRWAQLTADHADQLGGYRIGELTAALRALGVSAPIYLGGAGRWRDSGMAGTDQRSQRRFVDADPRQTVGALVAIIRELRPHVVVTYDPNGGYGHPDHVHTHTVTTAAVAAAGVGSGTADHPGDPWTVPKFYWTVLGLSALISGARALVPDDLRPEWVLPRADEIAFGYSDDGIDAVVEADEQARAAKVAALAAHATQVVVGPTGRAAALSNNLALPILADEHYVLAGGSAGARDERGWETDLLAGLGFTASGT
The series is described as follows: Inhibition of Mycobacterium tuberculosis MshB expressed in Escherichia coli BL21 after 10 mins by HPLC analysis.

Series [6] relates to Mycolicibacterium smegmatis. Kind of series: Activity at Mycobacterium smegmatis Mca by HPLC analysis. Put shortly:
as §1

Substrate in series [7]: CC(=O)N[C@H]1[C@@H](O[C@@H]2[C@H](O)[C@H](O)[C@@H](O)[C@H](O)[C@H]2O)O[C@H](CO)[C@@H](O)[C@@H]1O
The series is described as follows: (§3) Activity at Mycobacterium tuberculosis MshB expressed in Escherichia coli BL21 assessed per mg of protein by HPLC analysis. Summed up:
as §2

Substrate in series [8]: CC(=O)N[C@@H]1[C@@H](O)[C@H](O)[C@@H](CO)O[C@@H]1Sc1ccccc1
Described as §3. Put shortly:
as §2

Substrate in series [9]: CC(=O)N[C@H]1[C@@H](O[C@@H]2[C@H](O)[C@H](O)[C@@H](O)[C@H](O)[C@H]2O)O[C@H](CO)[C@@H](O)[C@@H]1O
Kind of series: (§4) Activity at Mycobacterium tuberculosis MshB expressed in Escherichia coli BL21 by HPLC analysis. Summed up:
as §2

Substrate in series [10]: CC(=O)N[C@@H]1[C@@H](O)[C@H](O)[C@@H](CO)O[C@@H]1Sc1ccccc1
The description is as §4. Summed up:
as §2

With `CC(=O)N[C@@H]1[C@@H](O)[C@H](O)[C@@H](CO)O[C@H]1SCc1ccccc1`, the inhibition in series [1] amounted to 13.3%; in series [2], 0%.
With `CC(=O)N[C@H]1[C@@H](O[C@@H]2[C@H](O)[C@H](O)[C@@H](O)[C@H](O)[C@H]2O)O[C@H](CO)[C@@H](O)[C@@H]1O`, the Activity in series [3] amounted to 106 nmol/min/mg. For the same molecule, the Ratio in series [4] worked out at 690 M⁻¹ s⁻¹.
As to `CC1=C(CCC(=O)N[C@@H]2[C@@H](O)[C@H](O)[C@@H](CO)O[C@@H]2Sc2ccccc2)C(=O)c2c(O)cccc2C1=O`, the inhibition is 57.4% in series [1] and 28.8% in series [2]. The Ki in series [5] came out at 167 µM.
In the case of `C=CC[C@H]1[C@@H](OC2CCCCC2)O[C@H](CO)[C@@H](O)[C@@H]1O`, the inhibition came to 0% in series [1] and 73.8% in [2].
`CC(=O)N[C@H]1[C@@H](OC2CCCCC2)O[C@H](CO)[C@@H](O)[C@@H]1O` gave an Activity in series [3] of 6.07 nmol/min/mg.
Take `CCC[C@H]1[C@@H](OC2CCCCC2)O[C@H](CO)[C@@H](O)[C@@H]1O`: the inhibition was 0% in series [1] and 22% in series [2].
The like results for `O=C(CCl)N[C@@H]1[C@@H](O)[C@H](O)[C@@H](CO)O[C@@H]1SC1CCCCC1` were, in that order, 14.9% and 0%.
In the case of `OC[C@H]1O[C@H](OC2CCCCC2)[C@@H]2CC(O)CO[C@H]2[C@@H]1O` (stereo partly drawn), the values for the inhibition in [1] and in [2] were 6.6% and 35%, respectively.
Take `CS(=O)(=O)N[C@@H]1[C@@H](O)[C@H](O)[C@@H](CO)O[C@@H]1SC1CCCCC1`: the inhibition in [1] and in series [2] was 0% throughout.
Molecule `CC(=O)N[C@@H]1[C@@H](O)[C@H](O)[C@@H](CO)O[C@@H]1SC1CCCCC1` gave an Activity in series [3] of 6.11 nmol/min/mg.
As for `N[C@@H]1[C@@H](O)[C@H](O)[C@@H](CO)O[C@@H]1SC1CCCCC1`, the inhibition in [1] stood at 16.4%; in [2] it was 0%.
Take `CC(=O)N[C@@H]1[C@@H](O)[C@H](O)[C@@H](CO)O[C@@H]1Sc1ccc([N+](=O)[O-])cc1[N+](=O)[O-]`: the figures for the inhibition in series [1] and in series [2] were 29.4% and 0%, respectively.
As to `CC1=C(CCCC(=O)N[C@@H]2[C@@H](O)[C@H](O)[C@@H](CO)O[C@@H]2Sc2ccccc2)C(=O)c2c(O)cccc2C1=O`, the inhibition worked out at 81.6% in [1] and 37.8% in series [2].
`CC(=O)N[C@@H]1[C@@H](O)[C@H](O)[C@@H](CO)O[C@@H]1Sc1ccccc1` had an Activity in [3] of 27 nmol/min/mg. In addition, the Ratio in [4] stood at 69.4 M⁻¹ s⁻¹.
In the case of `CC(O)C[C@H]1[C@@H](OC2CCCCC2)O[C@H](CO)[C@@H](O)[C@@H]1O` (stereo partly drawn), the inhibition in series [1] worked out at 11.4%; in series [2] it was 20.5%.
On to `CC(=N)N[C@@H]1[C@@H](O)[C@H](O)[C@@H](CO)O[C@@H]1SC1CCCCC1`, for which the inhibition in series [1] was 0%; in [2] it was 6.8%.
With `CC1=C(CCCCC(=O)N[C@@H]2[C@@H](O)[C@H](O)[C@@H](CO)O[C@@H]2Sc2ccccc2)C(=O)c2c(O)cccc2C1=O`, the values for the inhibition in [1] and in [2] were 81.4% and 23.2%, respectively. This molecule also came in with a Ki in series [5] of 94 µM.
`C=CC[C@H]1[C@H](OC2CCCCC2)O[C@H](CO)[C@@H](O)[C@@H]1O`: the inhibition in [1] turned out to be 0%; in series [2], 9.3%.
Regarding `CC(=O)C[C@H]1[C@@H](OC2CCCCC2)O[C@H](CO)[C@@H](O)[C@@H]1O`, the inhibition in series [1] was 6.7%; in series [2], 17.2%.
Consider `N[C@@H]1[C@@H](O)[C@H](O)[C@@H](CO)O[C@@H]1Sc1ccccc1`, for which the figures for the inhibition in series [1] and in [2] were 6.1% and 17%, respectively.
On to `CO[C@H]1OCC(S[C@H]2O[C@H](CO)[C@@H](O)[C@H](O)[C@H]2NC(C)=O)C[C@H]1O` (stereo partly drawn), for which the inhibition in series [1] was 0%; in [2], 27%.
As for `CC1=C(CCCCCC(=O)N[C@@H]2[C@@H](O)[C@H](O)[C@@H](CO)O[C@@H]2Sc2ccccc2)C(=O)c2c(O)cccc2C1=O`, the inhibition worked out at 94.8% in series [1] and 44.5% in series [2]. For the same molecule, the Ki in series [5] worked out at 16.8 µM.
In the case of `OC[C@H]1O[C@H](OC2CCCCC2)[C@H](CC2CO2)[C@@H](O)[C@@H]1O` (stereo partly drawn), the figures for the inhibition in series [1] and in [2] were 19.7% and 19.4%, respectively.
As for `CC(=O)N[C@@H](CSSc1ccc2cc(O)ccc2c1)C(=O)NC1[C@@H](OC2[C@H](O)[C@H](O)C(O)[C@@H](O)[C@H]2O)O[C@H](CO)[C@@H](O)[C@@H]1O` (stereo partly drawn), the Km in series [6] came out at 328 µM.
Turning to `O=C(Nc1ccccc1)N[C@@H]1[C@@H](O)[C@H](O)[C@@H](CO)O[C@@H]1SC1CCCCC1`, the inhibition in series [1] came to 17%; in [2] it was 15%.
As to `CC(=O)N[C@@H]1[C@@H](O)[C@H](O)[C@@H](CO)O[C@H]1Sc1ccccc1`, the inhibition in series [1] worked out at 15.1%; in [2] it was 0%.

B1: 1D-myo-inositol 2-acetamido-2-deoxy-alpha-D-glucopyranoside deacetylase (Mycobacterium tuberculosis), P9WJN3 (protein)
chain: MSETPRLLFVHAHPDDESLSNGATIAHYTSRGAQVHVVTCTLGEEGEVIGDRWAQLTADHADQLGGYRIGELTAALRALGVSAPIYLGGAGRWRDSGMAGTDQRSQRRFVDADPRQTVGALVAIIRELRPHVVVTYDPNGGYGHPDHVHTHTVTTAAVAAAGVGSGTADHPGDPWTVPKFYWTVLGLSALISGARALVPDDLRPEWVLPRADEIAFGYSDDGIDAVVEADEQARAAKVAALAAHATQVVVGPTGRAAALSNNLALPILADEHYVLAGGSAGARDERGWETDLLAGLGFTASGT
Regarding B1, the Vmax in [7] worked out at 437 nmol/min/mg; in series [8] it was 214 nmol/min/mg. Also, the results for the Km in series [9] and in series [10] were 348 µM and 1700 µM, respectively. In addition, the kcat stood at 0.24 s⁻¹ in series [9] and 0.12 s⁻¹ in series [10].

(Values after ChEMBL document CHEMBL1156177, “Conjugates of plumbagin and phenyl-2-amino-1-thioglucoside inhibit MshB, a deacetylase involved in the biosynthesis of mycothiol” (Bioorg Med Chem, 2010).)
